Measured values collected from several papers.
Each line is one published result; the experiments were not run side by side.
Read-out: metabolic stability

CN1CCN(Cc2cc(CNC3(c4ccccc4F)CCCC3)ccc2O)CC1  half-life (mouse, liver microsomes; 4.6 µM, pH 7.5): 12 min
CCOC(=O)C1=C(C)N/C(=C/c2cc(C)n(-c3ccc(CN4CCOCC4)cc3)c2C)C1=O  half-life (mouse, liver microsomes; 1 µM): 31 min
O=C(O)CN(CCCc1ccccc1)CC(=O)N[C@H](CO)Cc1c[nH]cn1  half-life (male mouse, liver microsomes; 1 µM, pH 7.4): > 40 min
Fc1ccc2nc(Cc3c[nH]c4c(F)cccc34)[nH]c2c1  half-life (mouse, liver microsomes; pH 7.4): 7.2 min
CCOC(=O)C1=C(C)N/C(=C/c2cc(C)n(-c3ccncc3)c2C)C1=O  half-life (mouse, liver microsomes; 1 µM): 29 min
NC[C@@H]1O[C@H](O[C@H]2[C@@H](O)[C@H](O[C@@H]3[C@@H](O)[C@H](N)C[C@H](N)[C@H]3O[C@H]3O[C@H](CO)[C@@H](O)[C@H](O)[C@H]3N)O[C@@H]2CO)[C@H](N)[C@@H](O)[C@@H]1O  half-life (mouse, liver microsomes; 25 µM, pH 7.4): 143 min
CCOC(=O)C1=C(C)N/C(=C/c2cc(C)n(Cc3ccc(C(F)(F)F)cc3)c2C)C1=O  half-life (mouse, liver microsomes; 1 µM): 17 min
N=c1c2c(-c3ccccc3)c(-c3ccccc3)n(Cc3ccccc3)c2ncn1C1CCOCC1  half-life (male CD-1 mouse, liver microsomes; 1 µM, pH 7.4): 30 min
C=CC(=O)Nc1cccc(-n2nc3c(=O)[nH]nc(N)c3c2-c2oc3ccc(C)cc3c2C)c1  half-life (nude mouse, blood; 1 µM, whole blood): 134 min
COC(=O)CN(CCCc1ccccc1)CC(=O)N[C@@H](Cc1c[nH]cn1)c1nc(C)no1  half-life (male mouse, liver microsomes; 1 µM, pH 7.4): 19 min
CCOC(=O)NS(=O)(=O)c1sc(CC(C)C)cc1-c1ccc2c(c1)CN(C(=O)OCC)C2  half-life (mouse, liver microsomes; 1 µM, pH 7.4): 2.1 min
O=c1ccc2ccc(O)cc2o1  half-life (mouse, liver S9; 2 µM, pH 7.4): 4.71 min
O=S(=O)(Nc1cccc(-c2nnn[nH]2)c1)c1ccc(C(F)(F)F)c(F)c1  half-life (mouse, liver microsomes): 174 min
CCOC(=O)C1=C(C)N/C(=C/c2cc(C)n(-c3ccc(Cl)cc3)c2C)C1=O  half-life (mouse, liver microsomes; 1 µM): 24 min
C=CC(=O)Nc1ccc(N2CCC[C@@H](Nc3ncc(Cl)c(-c4c[nH]c5ccccc45)n3)C2)cc1  half-life (mouse, liver microsomes): 7.2 min
O=C(OC(C(F)(F)F)C(F)(F)F)N1CCc2ccccc2C1  half-life (mouse, liver microsomes): 4 min
O=C(Nc1ccccc1)C1CCN(c2ncc(-c3ccc4c(c3)OCCCO4)s2)CC1  half-life (mouse, liver microsomes; 1 µM): < 10 min
C=CC(=O)Nc1cc(OC)c(N2CCC[C@@H](Nc3ncc(Cl)c(-c4c[nH]c5ccccc45)n3)C2)cc1C  half-life (mouse, liver microsomes): 4.3 min
NC(=O)C1CCN(c2nnc(-c3ccc4c(c3)OCCCO4)s2)CC1  half-life (mouse, liver microsomes; 1 µM): > 30 min
COc1cc2c(cc(C#N)n2Cc2cn[nH]c2)c(C)c1CN1CCC(Nc2ncnc3sc(CC(F)(F)F)cc23)CC1  half-life (CD-1 mouse, liver microsomes; 1 µM, pH 7.4): > 30 min
Cc1cc(S(=O)(=O)Nc2cccc(-c3nnn[nH]3)c2)ccc1C(F)(F)F  half-life (mouse, liver microsomes): 133 min
CCS(=O)(=O)Nc1cccc(-c2cn(C)c(=O)c3ccccc23)c1  half-life (mouse, liver microsomes): 11 min
CCOC(=O)NS(=O)(=O)c1sc(CC(C)C)cc1-c1ccc2c(c1)CN(C)C(=O)C2  half-life (mouse, liver microsomes; 1 µM, pH 7.4): 23 min
CN1CCC(Cc2cccc(CNC3(c4ccc(F)cc4)CCCC3)c2)CC1(C)C (racemic)  half-life (mouse, liver microsomes; 4.6 µM, pH 7.5): ~60 min
CC(C)NCC(O)COc1cccc2ccccc12 (stereo not drawn)  half-life (mouse, liver microsomes; 1 µM): 11.5 min
COc1cc(C2Oc3cc([C@H]4Oc5cc(O)cc(O)c5C(=O)[C@@H]4O)ccc3OC2CO)ccc1O (stereo partly drawn)  half-life (mouse, liver microsomes; 1 µM): 82.5 min
O=C1CCN(C(=O)Nc2ccc(F)c(C(F)F)c2)[C@@H]2CCCC[C@H]12  half-life (mouse, liver microsomes): > 32 min
O=C(CC1Cc2ccccc2C1)N[C@H](CN1CCCC1)[C@H](O)c1ccc2c(c1)OCCO2  half-life (mouse, liver microsomes): 2.5 min
CCCN(C)Cc1cc(-c2[nH]c3cccc(F)c3c(=O)c2C)ccc1Cc1ccc(OC(F)(F)F)cc1  half-life (mouse, liver microsomes): 3.47 min
CCOC(=O)C1=C(C)N/C(=C/c2cc(C)n(-c3ccc(N(C)C)cc3)c2C)C1=O  half-life (mouse, liver microsomes; 1 µM): 31 min
O=C(Nc1ccc(Cl)c(Cl)c1)c1ccc(N2CCNCC2)c([N+](=O)[O-])c1  half-life (CD-1 mouse, liver microsomes; 1 µM, pH 7.4): > 110 min
Cc1ccc(-c2cnc(N3CCC(C(N)=O)CC3)s2)cc1  half-life (mouse, liver microsomes; 1 µM): < 10 min
Cc1c(CN2CCC(Nc3ncnc4sc(CC(F)(F)F)cc34)CC2)c(O)cc2[nH]c(C#N)cc12  half-life (CD-1 mouse, liver microsomes; 1 µM, pH 7.4): > 30 min
CC[C@@H]1C=CC(=O)O[C@@H]1C[C@@H](O)[C@H](C)[C@H](OC)[C@@H](C)Cc1ccccc1  half-life (mouse, liver microsomes): 4.4 min
O=C(N[C@H](Cc1c[nH]c2ccccc12)C(=O)Nc1ccncc1)c1ccc(-c2ccc(F)c(F)c2)cc1F  half-life (mouse, liver microsomes): 39 min
CCCC[S+]([O-])c1sc2nc(-c3cccs3)ccc2c1N (stereo not drawn)  half-life (female CD-1 mouse, liver S9; 2 µM, pH 7.5): 13 min
O=S(=O)(Nc1cccc(-c2nnn[nH]2)c1)c1ccc(Cl)c2nonc12  half-life (mouse, liver microsomes): 81 min
CC[C@@H]1C=CC(=O)O[C@@H]1C[C@@H](OC)[C@H](C)[C@H](OC)[C@@H](C)Cc1ccc(F)cc1  half-life (mouse, liver microsomes): < 2.3 min
CCCCOC(=O)NS(=O)(=O)c1sc(CC(C)C)cc1-c1ccc(OC(F)(F)F)c(Cn2ccnc2)c1  half-life (mouse, liver microsomes; 1 µM, pH 7.4): 103 min
Fc1ccc([C@@H]2CCNC[C@H]2COc2ccc3c(c2)OCO3)cc1  half-life (CD-1 mouse, liver microsomes; 1 µM, pH 7.4): 24 min
CCOC(=O)C1=C(C)N/C(=C/c2cc(C)n(-c3ccc(Br)cc3)c2C)C1=O  half-life (mouse, liver microsomes; 1 µM): 28 min
COC(=O)c1csc(C(=O)c2c[nH]c3ccccc23)n1  half-life (mouse, liver microsomes): 11 min
NC1(c2ccc(-c3nc4ccn5c(=O)[nH]nc5c4cc3-c3ccccc3)cc2)CCC1  half-life (CD-1 mouse, liver microsomes; 1 µM, pH 7.4): 85.8 min
CC(C)NCC(O)COc1cccc2ccccc12 (stereo not drawn)  half-life (mouse, liver microsomes; 1 µM, pH 7.4): 15.8 min
O=S(=O)(Nc1cccc(-c2nnn[nH]2)c1)c1ccc(Cl)c(Cl)c1Cl  half-life (mouse, liver microsomes): 192 min
CCOC(=O)C1=C(C)N/C(=C/c2cc(C)n(-c3cccnc3)c2C)C1=O  half-life (mouse, liver microsomes; 1 µM): 21 min
CN(C)CCN1CCN(c2nc(NCc3cccc(Cl)c3)c3cc(-c4ccc(=O)n(C)c4)ccc3n2)CC1  half-life (mouse, liver microsomes): 53 min
COc1ccc2cc(C(=O)Nc3ccc4c(c3)CN(C3CCC(=O)NC3=O)C4=O)ccc2c1 (stereo not drawn)  half-life (mouse, liver microsomes; 2 µM): 180 min
N=C(N)NCc1ccc(NC(=O)C23CCC(C(=O)Nc4ccc(C5=CCN(C(=N)N)CC5)cc4)(CC2)CC3)cc1  half-life (CD-1 mouse, liver microsomes; 1 µM): > 60 min
C/C=C/C[C@H](C)[C@@H](OC)[C@@H](C)[C@H](O)C[C@H]1OC(=O)C=C[C@H]1CC  half-life (mouse, liver microsomes): < 15 min
O=S(=O)(Nc1cccc(-c2nnn[nH]2)c1)c1cc(C(F)(F)F)cc(C(F)(F)F)c1  half-life (mouse, liver microsomes): 535 min
CCCCOC(=O)NS(=O)(=O)c1sc(CC(C)C)cc1-c1ccc2c(c1)CN(C(C)=O)CC2  half-life (mouse, liver microsomes; 1 µM, pH 7.4): 2.2 min
CC1=C(C(N)=O)C(=O)/C(=C\c2cc(C)n(-c3ccccc3C(F)(F)F)c2C)N1  half-life (mouse, liver microsomes; 1 µM): 19 min
CNC(=O)[C@H](Cc1c[nH]cn1)NC(=O)CN(CCCc1ccccc1)CC(=O)OC  half-life (male mouse, liver microsomes; 1 µM, pH 7.4): 26 min
